Laboratory results from paper PMC8717895 (Neuro-oncology Advances, 2021).
“Also recorded” adds a separate entry of the source. Where two headings read alike, the source gives them in different places.

Tests used:
[1] = assay type: in vivo, human; conditions: stratum B
[2] = Serum pharmacokinetics, stratum A; assay type: in vivo, human; conditions: for AUC(0-t) / Cmax / half-life / Tmax: human, serum, oral; for AUC(0-t): 100 mg/m2, AUC0–T (AUC0–24h)
[3] = Serum pharmacokinetics across all dosage levels; assay type: in vivo; conditions: human, oral; for Tmax: across dosage levels; for half-life: pediatric patients, across all dosage levels
[4] = CSF crenolanib disposition; assay type: in vivo, human; conditions: for CSF crenolanib concentration: stratum A2 patient
[5] = test system: newly diagnosed DIPG; assay: Survival outcomes, stratum A; assay type: in vivo, human
Outline: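 Dosing began with conformal RT (1.8-Gy fractions daily, 5 days/week, 54 Gy) and continued without break. PFS ran from therapy start to progression or death; OS ran from diagnosis to death. Kaplan–Meier estimates; log-rank versus age-matched institutional DIPG cohort (1992–2011).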

[6] = test system: recurrent HGG, including DIPG; assay: Survival outcomes and response, stratum B; assay type: in vivo, human
Outline: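 Dosing was BSA-based, rounded to 20 mg, and escalated from 100 mg/m2. PFS ran from therapy start to progression or any-cause death; OS ran from diagnosis to any-cause death. Event-free patients were censored at last follow-up. Survival was estimated by Kaplan–Meier.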

[7] = biological target: PDGF α receptor; conditions: cited from earlier work
[8] = biological target: PDGF β receptor; conditions: cited from earlier work
[9] = test system: phospho-PDGFR; conditions: C6 glioblastoma xenograft, single oral dose of 10 mg/kg, maintained for 3 h; ref Crenolanib Investigator's Brochure, AROG Pharmaceuticals, LLC, 2011; cited from earlier work
[10] = test system: human glioma xenograft (U87MG); conditions: after 9 days of dosing at 50 mg/kg BID, ref Crenolanib Investigator's Brochure, AROG Pharmaceuticals, LLC, 2011; cited from earlier work
[11] = cited from earlier work
[12] = in vitro, human plasma; cited from earlier work
[13] = read-out: 50% inhibitory concentration

With `CC1(COc2ccc3c(c2)ncn3-c2ccc3cccc(N4CCC(N)CC4)c3n2)COC1` [crenolanib] the “DLTs attributable to crenolanib during the DLT observation period” value ([1]; dose level 3) was “grade 4 GGT, ALT, and AST elevations”, the “DLTs attributable to crenolanib during the DLT observation period” value ([1]; dose level 4) was “grade 3 amylase, GGT, ALT, and AST elevations; also recorded: grade 3 GGT elevation” and the “patients having grade 3/4 elevations of ALT, AST, GGT, or alkaline phosphatase” value ([1]; during and after the DLT period) was 17%. The “Maximum tolerated dose (MTD)” value ([1]; once daily single agent, pediatric) was 170 mg/m^2, the “Most common grade 3/4 toxicity” value ([1]; resolved with drug interruption) was “leukopenia” and the AUC(0-t) ([2]; stratum A1 (whole tablets), 100 mg/m^2, D28, median (range)) was 7.34 µM·h. It also gave an AUC(0-t) ([2]; stratum A2 (crushed tablets), 100 mg/m^2, D28, median (range)) of 6.95 µM·h, a Cmax ([2]; 100 mg/m2, C MAX, stratum A1 (whole tablets), 100 mg/m^2, D1, median (range)) of 645 nM and a Cmax ([2]; 100 mg/m2, C MAX, stratum A1 (whole tablets), 100 mg/m^2, D28, median (range)) of 750 nM. The Cmax ([2]; 100 mg/m2, C MAX, stratum A2 (crushed tablets), 100 mg/m^2, D1, median (range)) was 692 nM, the Cmax ([2]; 100 mg/m2, C MAX, stratum A2 (crushed tablets), 100 mg/m^2, D28, median (range)) was 651 nM and the half-life ([2]; 100 mg/m2, Half-life, stratum A1 (whole tablets), 100 mg/m^2, D1, median (range)) was 8.5 h. It also gave a half-life ([2]; 100 mg/m2, Half-life, stratum A1 (whole tablets), 100 mg/m^2, D28, median (range)) of 4.9 h, a half-life ([2]; 100 mg/m2, Half-life, stratum A2 (crushed tablets), 100 mg/m^2, D1, median (range)) of 6.8 h and a half-life ([2]; 100 mg/m2, Half-life, stratum A2 (crushed tablets), 100 mg/m^2, D28, median (range)) of 5.1 h. The Tmax ([2]; 100 mg/m2, T MAX, stratum A1 (whole tablets), 100 mg/m^2, D1, median (range)) was 4 h, the Tmax ([2]; 100 mg/m2, T MAX, stratum A1 (whole tablets), 100 mg/m^2, D28, median (range)) was 6 h and the Tmax ([2]; 100 mg/m2, T MAX, stratum A2 (crushed tablets), 100 mg/m^2, D1, median (range)) was 2 h. It also gave a Tmax ([2]; 100 mg/m2, T MAX, stratum A2 (crushed tablets), 100 mg/m^2, D28, median (range)) of 4 h, a Cmax ([2]; 130 mg/m2, C MAX, stratum A, 130 mg/m^2, D1, median (range)) of 733 nM and a Cmax ([2]; 130 mg/m2, C MAX, stratum A, 130 mg/m^2, D28, median (range)) of 1110 nM. For the same compound, the half-life ([2]; 130 mg/m2, Half-life, stratum A, 130 mg/m^2, D1, median (range)) was 7.3 h, the half-life ([2]; 130 mg/m2, Half-life, stratum A, 130 mg/m^2, D28, median (range)) was 6.1 h and the Tmax ([2]; 130 mg/m2, T MAX, stratum A, 130 mg/m^2, D1, median (range)) was 2 h. It also gave a Tmax ([2]; 130 mg/m2, T MAX, stratum A, 130 mg/m^2, D28, median (range)) of 4 h, a Cmax ([2]; 170 mg/m2, C MAX, stratum A, 170 mg/m^2, D1, median (range)) of 1240 nM and a Cmax ([2]; 170 mg/m2, C MAX, stratum A, 170 mg/m^2, D28, median (range)) of 2010 nM. The half-life ([2]; 170 mg/m2, Half-life, stratum A, 170 mg/m^2, D1, median (range)) was 8.5 h, the half-life ([2]; 170 mg/m2, Half-life, stratum A, 170 mg/m^2, D28, median (range)) was 7.2 h and the Tmax ([2]; 170 mg/m2, T MAX, stratum A, 170 mg/m^2, D1, median (range)) was 4 h. For the same compound, the Tmax ([2]; 170 mg/m2, T MAX, stratum A, 170 mg/m^2, D28, median (range)) was 3 h, the Cmax ([2]; 220 mg/m2, C MAX, stratum A, 220 mg/m^2, D1, median (range)) was 1890 nM and the Cmax ([2]; 220 mg/m2, C MAX, stratum A, 220 mg/m^2, D28, median (range)) was 2270 nM. The half-life ([2]; 220 mg/m2, Half-life, stratum A, 220 mg/m^2, D1, median (range)) was 6.75 h, the half-life ([2]; 220 mg/m2, Half-life, stratum A, 220 mg/m^2, D28, median (range)) was 5.5 h and the Tmax ([2]; 220 mg/m2, T MAX, stratum A, 220 mg/m^2, D1, median (range)) was 4 h. The Tmax ([2]; 220 mg/m2, T MAX, stratum A, 220 mg/m^2, D28, median (range)) was 2 h, the “AUC0–T (AUC0–∞)” value ([2]; stratum A1 (whole tablets), 100 mg/m^2, D1, median (range)) was 8683 (4566–15 895) h·nM and the “AUC0–T (AUC0–∞)” value ([2]; stratum A2 (crushed tablets), 100 mg/m^2, D1, median (range)) was 7397 (3759–16 455) h·nM. The “AUC0–T (AUC0–∞)” value ([2]; stratum A, 130 mg/m^2, D1, median (range)) was 5951 (2675–15 291) h·nM, the Tmax ([3]; median) was 4 h and the Tmax ([3]; range) was 1 to 8 h. It also gave a half-life ([3]; median) of 7.1 h, a half-life ([3]; range) of 2.2 to 18.8 h and a Kp ([4]; human, cerebrospinal fluid / serum (total), oral, 100 mg/m^2) of 0.025. For the same compound, the serum crenolanib concentration ([4]; simultaneous with day 28 CSF sampling, third cycle) was 546 nM, the CSF crenolanib concentration ([4]; third cycle day 14, approximately 19 h after dose) was 9.15 nM and the CSF crenolanib concentration ([4]; third cycle day 28, approximately 19 h after dose) was 13.6 nM. For the same compound, the “1-year OS estimate” value ([5]; all patients in stratum A) was 43.3% ± 8.7%, the “1-year PFS estimate” value ([5]; all patients in stratum A) was 17.8% ± 7.2% and the “2-year OS estimate” value ([5]; all patients in stratum A) was 20.0% ± 6.8%. The “6-month PFS estimate” value ([5]; all patients in stratum A) was 74.9% ± 8.2%, the “OS distributions versus historical cohort of newly diagnosed DIPG (n = 189)” value ([5]; stratum A, log-rank P = .99) was “no significant difference” and the “1-year OS estimate” value ([6]; all patients in stratum B) was 72.1% ± 9.5%. The “1-year PFS estimate” value ([6]; all patients in stratum B) was 5.2% ± 3.5%, the “2-year OS estimate” value ([6]; all patients in stratum B) was 33.7% ± 9.7% and the “6-month PFS estimate” value ([6]; all patients in stratum B) was 10.3% ± 5.6%. For the same compound, the Objective radiologic responses ([6]; stratum B) was “No objective radiologic responses were observed”, the 50% inhibitory concentration [7] was “approximately 1 ng/mL” and the IC50 [7, 13] was about 2.25 nM. For the same compound, the 50% inhibitory concentration [8] was about 0.4 ng/mL, the IC50 [8, 13] was about 0.902 nM and the “inhibition of phospho-PDGFR” value [9] was 53%. For the same compound, the “inhibition of xenograft growth” value [10] was 47%, the “incidence of significant elevations of liver enzymes” value ([11]; adults with advanced solid tumors) was under 5% and the “Maximum tolerated dose (MTD)” value ([11]; adults, uncoated tablets with food) was “not reached”. For the same compound, the unbound fraction [12] was 4.1%.
